A short description of this data set: Toxicity liver stage against HepG2, at 10uM. The class given is cell-based. Further details: test concentration 10 uM, cell line HepG2-A16-CD81EGFP. The settings on record: human, HepG2-A16-CD81EGFP cells; read-out: INHIBITION
The method in brief:
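Uninfected HepG2-A16-CD81EGFP cells, 3 × 10^3 per well, 1536-well, plated on prespotted compound at 10 μM final, parasite-free screening media added to match infected plates; puromycin 10 μM positive, DMSO 0.5% negative; run in parallel with 48 h PbLuc assay at 37 °C, 5% CO2; viability by CellTiter-Glo luminescence, normalized to controls.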
Consider `COC1(CNC(=O)c2ccc(Cl)c(Cl)c2)CCSC1` (stereo not given), for which the cytotoxicity at 10 µM was determined as 2.05%.

As to `Cc1cnc(N2C(=O)CSC2c2cccs2)s1` (stereo not given), the cytotoxicity at 10 µM is 0.847%.

Turning to `Cc1cccc(N(C)Cc2cc(=O)n3oc(C)cc3n2)c1`, the cytotoxicity at 10 µM was 0.14%.

Take `CN1CCCC1c1ccc(N2CCOCC2)cn1` (stereo not given): the cytotoxicity at 10 µM is -2.21%.

As to `CC(=O)N1CCC(c2nccnc2-c2ccc(F)cc2)CC1`, the cytotoxicity at 10 µM was -2.22%.

For `CN1CCN(Cc2cscn2)CC(C(=O)N(C)C)C1` (stereo not given), the cytotoxicity at 10 µM is -5.61%.

`COc1ccc(Cc2cccc(C3CCN(C)CC3)n2)cc1`: the cytotoxicity at 10 µM was 0.153%.

`CC(C)C(C(N)=O)c1cccc(Cl)c1` (stereo not given): the cytotoxicity at 10 µM came to 3.82%.

Consider `CCN1CCN2CCCN(S(=O)(=O)c3ccc(C)cc3C)C2C1=O` (stereo not given), for which the cytotoxicity at 10 µM is 0.515%.

Turning to `Cc1cc(C)n(C2CCCN(C(=O)CN(C)c3cnccn3)C2)n1` (stereo not given), the cytotoxicity at 10 µM is 3.36%.

Consider `CCCn1nnnc1COC(=O)C1Cc2cc(Cl)ccc2O1` (stereo not given), for which the cytotoxicity at 10 µM is -5.68%.

On to `Cc1ccc(CNC(=O)NCc2nccn2C)c(OC(C)(C)C)c1`, for which the cytotoxicity at 10 µM was 2.66%.

As to `Cn1cc(N2CCCC(Nc3ccc4c(c3)CCCO4)C2=O)cn1` (stereo not given), the cytotoxicity at 10 µM was -6.79%.

Take `CCNC(=O)NC(=O)CNC1(c2noc(C)n2)CCCC1`: the cytotoxicity at 10 µM stood at 20.6%.

In the case of `Cc1nc(C)n(CC2CCCN2CC(=O)NCCc2cccs2)n1` (stereo not given), the cytotoxicity at 10 µM is -0.749%.

As to `O=C(NCCCn1ccnc1)Nc1ccn(CCc2ccccn2)n1`, the cytotoxicity at 10 µM was -0.386%.

For `CCc1nc(C2CCCN(c3nccc(C)n3)C2)no1` (stereo not given), the cytotoxicity at 10 µM was -2.69%.

Regarding `CN(Cc1ccc([S+](C)[O-])cc1)c1ccc(Br)cn1` (stereo not given), the cytotoxicity at 10 µM came to 11.8%.

As to `CN(Cc1cc2c(cc1OC(F)F)OCO2)Cc1nccn1C`, the cytotoxicity at 10 µM is -1.21%.

For `O=C(CCC1CCN(C(=O)c2csnn2)CC1)NCc1cccc(Cl)c1`, the cytotoxicity at 10 µM is -4.55%.

Turning to `CCOCCn1nc(C)cc1C(=O)N1CC[C@](O)(CC)[C@H](O)C1`, the cytotoxicity at 10 µM is -3%.

`Cc1c(C(C)NC2CSCCSC2)cnn1-c1ccc(F)cc1F` (stereo not given): the cytotoxicity at 10 µM was -11.1%.

`COc1ccc2c(C)c(C(=O)NCCCc3csc(N)n3)oc2c1`: the cytotoxicity at 10 µM was 2.58%.

Turning to `CCc1cc(N(C)CCc2noc(C)n2)nc(N2CCOCC2)n1`, the cytotoxicity at 10 µM was 4.12%.

For `CCC(OC)C(=O)NCc1cc2n(n1)CCCN(C1CCCCC1)C2` (stereo not given), the cytotoxicity at 10 µM came to 5.3%.

`CCn1c(Cn2cncn2)nnc1C1CCN(CCN)CC1`: the cytotoxicity at 10 µM is -0.111%.

For the compound `O=C1NCC2(CCCN(Cc3ccc(Cl)s3)C2)Oc2ccccc21` (stereo not given), the cytotoxicity at 10 µM came to 8.69%.

Take `CO[C@@H]1CC[C@@H](N(C)C(=O)COc2ccc(F)cc2)[C@H]1O`: the cytotoxicity at 10 µM was 8.47%.

Take `Cn1cnc2c1CCN(Cc1noc(-c3ccccc3)n1)C2`: the cytotoxicity at 10 µM was -1.96%.

In the case of `O=C(O)c1cc(S(=O)(=O)Nc2cc(F)ccc2F)cc2c1OCCO2`, the cytotoxicity at 10 µM is -7.42%.

Take `CS(=O)(=O)CCC(=O)Nc1cnn(-c2ccccc2Cl)c1`: the cytotoxicity at 10 µM was -6.66%.

In the case of `Cc1nn(CC(C)C)c(N(C)C)c1CNCc1cccnc1N(C)C`, the cytotoxicity at 10 µM was -7.71%.

Turning to `O=C(NS(=O)(=O)c1ccc2c(c1)OCCO2)c1ccc(Br)cc1F`, the cytotoxicity at 10 µM was 0.553%.

On to `Cc1nc(CN2CCOC(CNc3cccnn3)C2)oc1C` (stereo not given), for which the cytotoxicity at 10 µM was -7.94%.

For the compound `COC(=O)c1cccn1C1CCN(CC(=O)NC2CCCCC2)CC1`, the cytotoxicity at 10 µM was -8.21%.

For the compound `O=C(c1cccnc1N1CCN(CCO)CC1)N1CCCC1`, the cytotoxicity at 10 µM is -1.32%.

Consider `CC(C)OCCCN(Cc1ccncc1)Cc1cccc(F)c1`, for which the cytotoxicity at 10 µM was -15.6%.

With `Cc1nc(C)c(C(C)NCc2cnc(N3CCOCC3)nc2)s1` (stereo not given), the cytotoxicity at 10 µM is -4.76%.

With `CC(C)=CCN1C(=O)[C@@H]2CC[C@H]1CN(C(=O)CCc1n[nH]c(C)c1C)C2`, the cytotoxicity at 10 µM stood at 5.54%.

Turning to `NC(=O)c1cccnc1N1C[C@H]2CC[C@@H](C1)N(Cc1ccccn1)C2=O`, the cytotoxicity at 10 µM turned out to be 7.94%.
